In publication PMC2752669 (Biochemistry, 2009):
Ends that are not written are not given here.

Columns and labels:
[1] = tested on: hp-AS (RNA, rRNA) GGCGUCACACCUUCGGGUGAAGUCGCC; experiment: ESI-MS titration; conditions: NH4+ 100 mM; apparent; 100 mM NH4OAc, 50% 2-propanol, pH 6.7, 25 °C
[2] = tested on: A-site RNA hp-AS-pwk annealed to 5'-biotin-DNA; experiment: Peptide bead ELISA assay, hp-AS-pwk; type: binding, E. coli; conditions: 1 μM biotin-tagged RNA, 4 days, 4 °C; anti-biotin-alkaline phosphatase, BCIP
In short: (§1)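 Peptide beads washed, blocked overnight at 4 °C, then incubated 4 days at 4 °C with 1 μM biotin-tagged RNA (fresh RNA added daily) in HEPES-KOH pH 7.5/100 mM KCl/5 mM MgCl2 buffer. Buffer-only beads served as background. Detection: anti-biotin–alkaline phosphatase (1:8000, 1 h, room temperature), then BCIP (0.165 μg/μl, pH 9.5) overnight at 4 °C.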

[3] = tested on: helix 17 (h17) RNA from 16S rRNA; experiment: Peptide bead ELISA assay, h17 control; type: binding; conditions: biotin-tagged h17, 4 days, 4 °C; anti-biotin-alkaline phosphatase, BCIP
In short: as §1

[4] = tested on: A-site RNA hairpin hp-AS (bacterial 16S rRNA); experiment: Isothermal titration calorimetry of peptide into hp-AS; type: binding, E. coli; conditions: 10 mM potassium phosphate, 100 mM KCl, pH 7.2, 10 °C; average of three independent experiments
In short: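 RNA and test peptide were dialysed against water, dried, redissolved in buffer and degassed at 5 °C for 7 min. After a 2 μl preliminary injection, which was discarded, 20 μl injections of peptide (250–600 μM) went into hp-AS RNA (20–40 μM), spaced 300 s. Heats of peptide dilution into buffer without RNA were subtracted.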

[5] = tested on: A-site RNA hairpin hp-AS (bacterial 16S rRNA); experiment: ESI-MS binding to hp-AS; design: species or system E. coli; conditions: 1 μM RNA
In short: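 Hairpin RNA renatured in 100 mM NH4OAc (pH 6.7). 1 μM RNA mixed with peptide (0–375 μM), room temperature, 10 min, in 50% 2-propanol/100 mM NH4OAc pH 6.7, then ESI-MS. Fraction bound taken from summed complex versus free-RNA peak intensities. Salt series: 34 μM peptide at 30–200 mM NH4OAc. pH series: 34 μM peptide, 100 mM NH4OAc, pH 5.0–7.6.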

[6] = tested on: A-site RNA over TAR RNA; experiment: ESI-MS competition, A-site RNA versus TAR RNA; type: binding; conditions: data not shown
[7] = tested on: A-site RNA hairpin hp-AS (bacterial 16S rRNA); experiment: Enzymatic; type: binding, E. coli; conditions: 5 to 120 μM peptide, pH 7.2, 37 °C
In short: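 3′-32P-pCp-labelled hp-AS (1 μl, 250,000 cpm) preincubated with test peptide (0–120 μM) in 10 mM Tris-HCl pH 7.2, 15 mM NaCl, 1 mM EDTA, 37 °C, 1.5 h. RNase A (1 μl, 0.002 U/μl) was added to 5 μl final for 30 min at 37 °C, quenched on dry ice, formamide-denatured and gel-resolved beside an alkaline-hydrolysis ladder. Fraction bound versus peptide was curve-fitted for Kd; two independent experiments.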

[8] = tested on: E. coli S30 extract translation system; experiment: In vitro translation inhibition; type: biochemical
In short: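 E. coli S30 extract for circular DNA, with pBESTluc plasmid carrying firefly luciferase. Amino acids, S30 premix and increasing peptide concentrations in 50 μl, 37 °C for 1–2 h. Quenched on ice 5 min, luciferase reagent added, luminescence read. Background from a sample without DNA template.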

[9] = tested on: other RNA targets; experiment: Preliminary in vitro solution binding studies
[10] = target: T1, HPVHHYQ peptide on beads; experiment: bead fluorescence
T1 chain: HPVHHYQ

[11] = target: T2, LPLTPLP peptide on beads; experiment: bead fluorescence
T2 chain: LPLTPLP

[12] = target: T3, HPVHHYQ-NH2 peptide; experiment: RNase A footprinting
T3 chain: HPVHHYQ-NH2

[13] = target: T3, HPVHHYQ-NH2 peptide; experiment: ITC
[14] = target: T3, HPVHHYQ-NH2 peptide; experiment: RNase A footprinting
[15] = target: T1, HPVHHYQ peptide on beads; experiment: bead ELISA
[16] = target: T2, LPLTPLP peptide on beads; experiment: bead ELISA

H-HPVHHYQ-NH2
Kd [1]: 29 ± 2 µM

HPVHHYQ
Bead ELISA response with A-site RNA [2]: much stronger response than LPLTPLP
Bead ELISA binding to h17 [3]: No binding was observed

HPVHHYQ-NH2
Enthalpy ΔH [4]: -0.56 ± 0.05 kcal/mol
Entropy −TΔS [4]: -6.5 ± 0.3 kcal/mol
Effect of pH on ratio of free RNA to RNA-peptide complexes ([5]; pH 5.0 to 7.6, 100 mM NH4OAc, 50% IPA, 34 μM peptide, data not shown): no significant change
Kd ([5]; read-out: Apparent dissociation constant (ESI-MS), 0–375 μM peptide, 100 mM NH4OAc, pH 6.7, 50% 2-propanol, 25 °C, 10 min, average of three independent experiments): 29 ± 2 µM
Preference for A-site RNA over TAR RNA [6]: five-fold preference for the A-site RNA over TAR RNA
Residues protected from RNase A cleavage [7]: residues G1494 and U1495 are protected by the peptide
Residues with enhanced RNase A cleavage [7]: enhanced at residues A1492 and A1493
Inhibition of in vitro protein synthesis ([8]; 34 μM peptide, 37 °C, 1–2 h): no inhibition was observed
Remaining (luciferase) enzyme activity ([8]; 620 μM peptide, 37 °C, 1–2 h): approximately 50%
IC50 compared with neomycin ([8]; in vitro translation inhibition): high compared with the known antibiotic neomycin

LPLTPLP
Bead ELISA response with A-site RNA [2]: bind to the A-site RNA
Bead ELISA binding to h17 [3]: No binding was observed
Binding to other RNA targets [9]: binds to other RNA targets

GGCGUCGCUACUUCGGUAAAAGUCGCC (structured_RNA) [F-human-hp-AS]
binding result [10]: no binding
binding result [11]: no binding

GGCAGAUCUCAGCCUGGGAGCUGUCUGCC (structured_RNA) [F-TAR]
binding result [10]: no binding
binding result [11]: no binding

GGCGUCACACCUUCGGGUGAAGUCGCC (structured_RNA) [F-hp-AS]
binding result [11]: binds

GGCGUCACACCUUCGGGUGAAGUCGCC (structured_RNA) [hp-AS]
Kd [12]: 18 ± 4 µM
Kd [13]: 2000 ± 400 nM
Kd [14]: 16 ± 4 µM

B1: h17 annealed to 5'-biotin-DNA (mixed)
RNA: GGCGGGGAGGAAGGGAGUAAAGUUAAUACCUUUGCUCAUUGACGUUACCCGCCGGUGCGGAUGGCGAUUGCU
DNA: AGCAATCGCCATCCGCACC
binding result [15]: no binding
binding result [16]: no binding
